# Assays:
# [1] = Partition coefficient (logP) of the compound; type: physicochemical; details: octanol/water
# Prothrombin = Prothrombin (Homo sapiens, UniProt P00734); assay: Inhibitory activity against human thrombin
# Homo sapiens [2] = organism: Homo sapiens; assay: Human microsome stabilities are reported as the ratio of the % remaining after a 1 hr incubation versus the internal standard thrombin inhibitor; type: functional; design: unit not given here
# [3] = t1/2 in dog; type: ADME, organism-based, Canis lupus familiaris; details: in vivo
# Procedure, shortened: (§1)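 Dog pharmacokinetics after oral dosing at 1 mg/kg, or at 0.7 or 0.5 mg/kg where footnoted. Cmax (µM) and oral half-life (h) from plasma levels.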
# Homo sapiens [4] = organism: Homo sapiens; assay: Concentration required to double the activated partial thromboplastin time (aPPT) in human plasma; type: functional, cell-free
# Procedure, shortened: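 Anticoagulant assay in human plasma. The value is the concentration of inhibitor that doubles the activated partial thromboplastin time (2×aPTT).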
# [5] = Maximum plasma concentration (Cmax) in dog at a dose of […] mg/kg; type: ADME, organism-based, Canis lupus familiaris; details: 0.5 mg/kg
# [6] = Maximum plasma concentration (Cmax) in dog at a dose of 1 mg/kg; type: ADME, organism-based, Canis lupus familiaris; design: dose 1 mg/kg; procedure, shortened: as §1
# [7] = Oral bioavailability (5 mg/kg) was determined in rhesus; details: Macaca mulatta, rhesus monkey, in vivo
# [8] = Oral bioavailability (10 mg/kg) was determined in rat; type: ADME, organism-based; details: in vivo
# Rattus norvegicus [9] = assay: […] activated partial thromboplastin time(APPT) after intravenous administration in rat model of FeCl3-induced carotid thrombosis; type: functional
# [10] = Oral bioavailability (1 mg/kg) was determined in dog; details: in vivo
# [11] = Maximum plasma concentration (Cmax) in dog (in vivo) at a dose of 1 mg/kg; type: ADME, organism-based, Canis lupus familiaris; design: dose 1 mg/kg; procedure, shortened: as §1
# [12] = Plasma clearance (pharmacokinetic parameter) in rat (in vivo) at a dose of 10 mg/kg; type: ADME, organism-based; design: dose 10 mg/kg; details: read-out: Clp
# Procedure, shortened: (§2)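 Plasma clearance and volume of distribution determined at a species-specific dose: 1 mg/kg for dog, 10 mg/kg for rat, 5 mg/kg for rhesus.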
# [13] = Half life period after intravenous administration (1 mg/kg) was determined in dog (in vivo); type: ADME, organism-based, Canis lupus familiaris
# [14] = Half life period after intravenous administration (5 mg/kg) was determined in rhesus (in vivo); type: ADME, organism-based, Macaca mulatta; details: rhesus monkey
# Rattus norvegicus [15] = assay: Thrombin time of occlusion after intravenous administration in rat model of FeCl3-induced carotid thrombosis; type: functional
# [16] = Plasma clearance (pharmacokinetic parameter) in rhesus (in vivo) at a dose of 5 mg/kg; type: ADME, organism-based, Macaca mulatta; design: dose 5 mg/kg; details: rhesus monkey, read-out: Clp; procedure, shortened: as §2
# [17] = Vd (1 mg/kg) was determined in dog (in vivo); type: ADME, organism-based, Canis lupus familiaris; procedure, shortened: as §2
# Rattus norvegicus [18] = assay: Time of occlusion after intravenous administration in rat model of FeCl3-induced carotid thrombosis; type: functional
# Procedure, shortened: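 Rat carotid artery thrombosis induced with FeCl3. Compound given iv as a continuous infusion (µg/kg/min; vehicle 0.3% DMSO). Read-outs: incidence of occlusion, time to occlusion, thrombin time, aPTT (s) and plasma level (µM).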
# [19] = Plasma clearance (pharmacokinetic parameter) in dog (in vivo) at a dose of 1 mg/kg; type: ADME, organism-based, Canis lupus familiaris; design: dose 1 mg/kg; details: read-out: Clp; procedure, shortened: as §2
# [20] = Maximum plasma concentration (Cmax) in rat (in vivo) at a dose of 10 mg/kg; type: ADME, organism-based; design: dose 10 mg/kg
# Procedure, shortened: (§3)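 Maximum plasma concentration in rat (10 mg/kg) and in rhesus (5 mg/kg), each measured at the dose stated for its species.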
# [21] = Half life period after intravenous administration (10 mg/kg) was determined in rat (in vivo); type: ADME, organism-based
# [22] = Vd (5 mg/kg) was determined in rhesus (in vivo); type: ADME, organism-based, Macaca mulatta; details: rhesus monkey; procedure, shortened: as §2
# [23] = Maximum plasma concentration (Cmax) in rhesus monkey(in vivo) at a dose of 5 mg/kg; type: ADME, organism-based; design: dose 5 mg/kg; details: cercopithecidae; procedure, shortened: as §3
# [24] = Vd (10 mg/kg) was determined in rat (in vivo); type: ADME, organism-based; procedure, shortened: as §2
# [25] = Compound was tested for percent protein binding (PB) in human; type: ADME; details: read-out: PB (converted)
# Procedure, shortened: (§4)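 Plasma protein binding given as percent free drug, measured in dog plasma and in human plasma.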
# [26] = Half life period after intravenous administration in dog; type: ADME, organism-based, Canis lupus familiaris; details: in vivo
# Procedure, shortened: (§5)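 Dog pharmacokinetics. Parameters are plasma clearance (mL/min/kg), volume of distribution (L/kg), iv half-life (h) and oral bioavailability F (%).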
# [27] = Plasma clearance (pharmacokinetic parameter) in dog was determined; type: ADME, organism-based, Canis lupus familiaris; details: read-out: Clp; procedure, shortened: as §5
# [28] = Vd in dog; type: ADME, organism-based, Canis lupus familiaris; details: in vivo; procedure, shortened: as §5
# [29] = Compound was tested for percent protein binding (PB) in dog; type: ADME, organism-based, Canis lupus familiaris; details: read-out: PB (converted); procedure, shortened: as §4
SMILES,logP [1],Ki (Prothrombin),Ratio (Homo sapiens [2]),half-life [3],Concentration (Homo sapiens [4]),Cmax [6],other results
O=C(Cn1c(Cl)cnc(NCC(F)(F)c2cccc[n+]2[O-])c1=O)NCc1cccc(Cl)c1,Not Active,0.26 nM,0,2.6 h,0.23 µM,–,Cmax [5]: 1910 nM
O=C(Cn1c(Cl)cnc(NCC(F)(F)c2cccc[n+]2[O-])c1=O)NCc1ccccc1Cl,1.89,2.5 nM,0.15,2.9 h,0.54 µM,700 nM,–
O=C(Cn1c(Cl)cnc(NCC(F)(F)c2cccc[n+]2[O-])c1=O)NCc1cccc(F)c1,Not Active,7.3 nM,0.71,4.1 h,0.86 µM,–,Cmax [5]: 1370 nM
O=C(Cn1c(Cl)cnc(NCC(F)(F)c2cccc[n+]2[O-])c1=O)NCc1cc(F)ccc1C(F)(F)F,1.99,1.7 nM,0,2.8 h,0.63 µM,990 nM,–
O=C(Cn1c(Cl)cnc(NCC(F)(F)c2cccc[n+]2[O-])c1=O)NCc1cccc(Cl)c1Cl,2.14,2 nM,0.39,2.5 h,0.88 µM,290 nM,–
O=C(Cn1c(Cl)cnc(NCC(F)(F)c2cccc[n+]2[O-])c1=O)NCc1ccccc1OCC(F)(F)F,1.93,1.8 nM,0,2.5 h,0.58 µM,2290 nM,–
O=C(Cn1c(Cl)cnc(NCC(F)(F)c2cccc[n+]2[O-])c1=O)NCc1ccccc1F,1.39,–,–,4.9 h,0.4 µM,3500 nM,bioavailability [7]: 21%; bioavailability [8]: 52%; APTT (Rattus norvegicus [9]): 22.6 s; bioavailability [10]: 40%; Cmax [11]: 3280 nM; clearance [12]: 43 mL/min/kg; half-life [13]: 6.3 h; half-life [14]: 1.1 h; TT (Rattus norvegicus [15]): 59.3 s; clearance [16]: 19 mL/min/kg; Vd [17]: 0.49 L/kg; TTO (Rattus norvegicus [18]): 15; clearance [19]: 1.55 mL/min/kg; Cmax [20]: 1940 nM; half-life [21]: 0.43 h; Vd [22]: 1.5 L/kg; Cmax [23]: 1050 nM; Vd [24]: 0.93 L/kg
Cc1cccc(CNC(=O)Cn2c(Cl)cnc(NCC(F)(F)c3cccc[n+]3[O-])c2=O)c1,1.81,0.8 nM,0.58,1.1 h,0.3 µM,2190 nM,–
O=C(Cn1c(Cl)cnc(NCC(F)(F)c2cccc[n+]2[O-])c1=O)NCc1c(F)ccc(F)c1F,1.42,1.1 nM,0.04,3.5 h,0.31 µM,1510 nM,–
O=C(Cn1c(Cl)cnc(NCC(F)(F)c2cccc[n+]2[O-])c1=O)NCc1ccc(F)c(Cl)c1,1.98,3.6 nM,0,2.4 h,0.78 µM,420 nM,–
CCOc1ccccc1CNC(=O)Cn1c(Cl)cnc(NCC(F)(F)c2cccc[n+]2[O-])c1=O,1.91,5.2 nM,0.08,1.2 h,0.87 µM,770 nM,–
O=C(Cn1c(Cl)cnc(NCC(F)(F)c2cccc[n+]2[O-])c1=O)NCc1ccccc1C(F)(F)F,2.24,3.6 nM,0.05,3.7 h,0.93 µM,–,Cmax [5]: 1430 nM
O=C(Cn1c(Cl)cnc(NCC(F)(F)c2ccccn2)c1=O)NCc1ncccc1F [DPOC-4088],–,–,–,–,0.78 µM,–,fraction unbound [25]: 0.86; half-life [26]: 4.5 h; clearance [27]: 2.2 mL/min/kg; Vd [28]: 0.62 L/kg; fraction unbound [29]: 0.67
O=C(Cn1c(Cl)cnc(NCC(F)(F)c2cccc[n+]2[O-])c1=O)NCc1cccc(OC(F)F)c1,1.73,7 nM,0.54,4.8 h,0.97 µM,120 nM,–

# — ChEMBL document CHEMBL1136692, “Pharmacokinetic optimization of 3-amino-6-chloropyrazinone acetamide thrombin inhibitors. Implementation of P3 pyridine N-oxides to deliver an orally bioavailable series containing P1 N-benzylamides” (Bioorg Med Chem Lett, 2003)
